Measurements collected from several papers.
Compare with care: the assays were run in different laboratories.
CTSB: Cathepsin B (CTSB, Homo sapiens, UniProt P07858)

O=c1cc(-c2ccccc2)oc2c1ccc1occc12 — IC50 (Cyclin-dependent kinase 2, with cyclin E1 (CDK2, Homo sapiens, UniProt P24941); enzyme activity; inhibitor; ADP detection): 7900 nM
CC1=NCCc2c1[nH]c1cc(O)ccc21 — IC50 (Receptor-type tyrosine-protein phosphatase C (PTPRC, Homo sapiens, UniProt P08575); enzyme activity; inhibitor; fluorescence): 14000 nM
CC(C)N(C)[C@@H]1CC[C@H](N2CC[C@H](NC(=O)c3cccc(C(F)(F)F)c3)C2=O)[C@H](CS(=O)(=O)C(C)C)C1 — IC50 (C-C chemokine receptor type 2 (CCR2, Homo sapiens, UniProt P41597); cell-free assay): 0.3 nM
COc1cc(NC(=O)C(=O)[C@H](CC(C)C)NC(=O)[C@H](CC(C)C)NC(=O)[C@H](CC(C)C)NC(=O)OCc2ccccc2)cc(OC)c1 — IC50 (Proteasome component C5/PSMB5, chymotrypsin-like site (Homo sapiens, UniProt P20618+P28074); enzyme activity in cells; inhibitor): 25.1 nM
Cc1ccc(-c2ncn(-c3ccc(Nc4nccc(-c5cccc(N6CCOCC6)c5)n4)cc3)n2)cn1 — IC50 (Mitogen-activated protein kinase 10 (MAPK10, Homo sapiens, UniProt P53779); enzyme activity; inhibitor): 159 nM
CCCCCCCCCCCCCCCCOC[C@H](COP(=O)([O-])OCC[N+](C)(C)C)OC(C)=O — IC50 (Platelet-activating factor receptor (PTAFR, Homo sapiens, UniProt P25105); ligand displacement; radioligand): 0.27 nM
Nc1ncnc2c1ncn2[C@@H]1O[C@H](COP(=O)(O)OP(=O)(O)OP(=O)(O)O)[C@@H](O)[C@H]1O — IC50 (Heat shock cognate 71 kDa protein (HSPA8, Homo sapiens, UniProt P11142); ligand displacement; FP): 200 nM
COCCn1c2nc(=O)n(-c3ccccc3)c(=O)c-2nc2ccccc21 — IC50 (Genome polyprotein, methyltransferase (ZIKV, UniProt A0A024B7W1); enzyme activity; inhibitor; TR-FRET): 6800 nM
CC(C)C[C@H](NC(=O)[C@H]1O[C@@H]1C(=O)O)C(=O)NCCCCN=C(N)N — IC50 (CTSB; enzyme activity; inhibitor): 4 nM
C[C@H](N)Cn1ncc2ccc3c(c21)CCCO3 — IC50 (Alpha-1A adrenergic receptor (Adra1a, Rattus norvegicus, UniProt P43140); ligand displacement; radioligand): 100000 nM
N#Cc1cc(F)cc(NS(=O)(=O)c2ccc(S(=O)(=O)F)c3c2CCCC3)c1 — IC50 (RALB (Homo sapiens, UniProt P11234, Y82F); cell-free assay; inhibitor; fluorescence): 69000 nM
CC(C)C[C@H]1C(=O)N2CCC[C@H]2[C@]2(O)O[C@](NC(=O)[C@@H]3C=C4c5cccc6[nH]c(Br)c(c56)C[C@H]4N(C)C3)(C(C)C)C(=O)N12 — IC50 (5-hydroxytryptamine receptor 7 (HTR7, Homo sapiens, UniProt P34969); ligand displacement; radioligand): 152 nM
C[C@@H]1O[C@@H](OC[C@H]2O[C@@H](Oc3c(-c4ccc(O)c(O)c4)oc4cc(O)cc(O)c4c3=O)[C@H](O)[C@@H](O)[C@@H]2O)[C@H](O)[C@H](O)[C@H]1O — IC50 (Genome polyprotein, protease (ZIKV, UniProt A0A024B7W1); enzyme activity; inhibitor; FRET; pH 7): 104000 nM
N=C1CCCN1Cc1[nH]c(=O)[nH]c(=O)c1F — IC50 (Thymidine phosphorylase (Homo sapiens, UniProt P19971); enzyme activity; inhibitor): 9 nM
CC(C)[C@H](NC(=O)[C@H](CCCNC(=N)N)NC(=O)N[C@@H](Cc1ccccc1)C(=O)O)C(=O)N[C@H](C=O)CCCNC(=N)N — IC50 (CTSB; enzyme activity; inhibitor; fluorescence; pH 5.5): 8.22 nM
